Test results: ChEMBL document CHEMBL1122071, “Avermectin acyl derivatives with anthelmintic activity” (1982)

Experiments:
Type in all cases: functional
[1] = test system: Cooperia oncophora; test: Anthelmintic efficacy against immature (EL4) Cooperia oncopphora (C.o) in sheep at dose of 0.025 mg/kg administered orally; details: route oral
[2] = test system: Cooperia oncophora; test: Anthelmintic efficacy against immature (EL4) Cooperia oncopphora (C.o) in sheep at dose of 0.05 mg/kg administered orally; 60-89%
[3] = test system: Cooperia oncophora; test: Anthelmintic efficacy against immature (EL4) Cooperia oncopphora (C.o) in sheep at dose of 0.1 mg/kg administered orally; details: route oral
Method in brief: (§1)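 Lambs were experimentally infected with mixed gastrointestinal nematodes: Haemonchus contortus, Ostertagia circumcincta, Trichostrongylus axei, T. colubriformis, Cooperia oncophora and Oesophagostomum columbianum. Dosing was oral, in mg/kg, with 3 sheep per dose group. An untreated infected group of 6 sheep served as reference, with worm burdens given as the geometric mean per lamb. Immature (EL4) and adult worms were scored separately.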

[4] = test system: Cooperia oncophora; test: Anthelmintic efficacy against adult Cooperia oncopphora (C.o) in sheep at dose of 0.025 mg/kg administered orally; 0-19%
Method in brief: (§2)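 Lambs experimentally infected with mixed gastrointestinal nematodes (H. contortus, O. circumcincta, T. axei, T. colubriformis, C. oncophora, Oe. columbianum) were dosed orally, 1–3 sheep per dose. An untreated infected group of 6 was included, with worm burdens given as the geometric mean number of worms per lamb. Efficacy was scored against adult and, where listed, EL4 stages.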

[5] = test system: Cooperia oncophora; test: Anthelmintic efficacy against adult Cooperia oncopphora (C.o) in sheep at dose of 0.05 mg/kg administered orally; 0-19%; method in brief: as §2
[6] = test system: Cooperia oncophora; test: Anthelmintic efficacy against adult Cooperia oncopphora (C.o) in sheep at dose of 0.1 mg/kg administered orally; 60-89%; method in brief: as §2
[7] = test system: Haemonchus contortus; test: Anthelmintic efficacy against adult Haemonchus contortus (H.c) in sheep at dose of 0.025 mg/kg administered orally; details: route oral; method in brief: as §1
[8] = test system: Haemonchus contortus; test: Anthelmintic efficacy against adult Haemonchus contortus (H.c) in sheep at dose of 0.05 mg/kg administered orally; details: route oral; method in brief: as §1
[9] = test system: Haemonchus contortus; test: Anthelmintic efficacy against adult Haemonchus contortus (H.c) in sheep at dose of 0.1 mg/kg administered orally; details: route oral; method in brief: as §2
[10] = test system: Oesophagostomum columbianum; test: Anthelmintic efficacy against Oseophagostomum columbianum (Oe. c) in sheep at dose of 0.05 mg/kg administered orally; details: route oral; method in brief: as §1
[11] = test system: Oesophagostomum columbianum; test: Anthelmintic efficacy against Oseophagostomum columbianum (Oe. c) in sheep at dose of 0.1 mg/kg administered orally; details: route oral; method in brief: as §2
[12] = test system: Teladorsagia circumcincta; test: Anthelmintic efficacy against immature (EL4) Ostertagia circumcincta (O. c) in sheep at dose of 0.05 mg/kg administered orally; 0-19%
[13] = test system: Teladorsagia circumcincta; test: Anthelmintic efficacy against immature (EL4) Ostertagia circumcincta (O. c) in sheep at dose of 0.1 mg/kg administered orally; 60-89%
[14] = test system: Teladorsagia circumcincta; test: Anthelmintic efficacy against adult Ostertagia circumcincta (O. c) in sheep at dose of 0.025 mg/kg administered orally; details: route oral; method in brief: as §2
[15] = test system: Teladorsagia circumcincta; test: Anthelmintic efficacy against adult Ostertagia circumcincta (O. c) in sheep at dose of 0.05 mg/kg administered orally; details: route oral; method in brief: as §1
[16] = test system: Teladorsagia circumcincta; test: Anthelmintic efficacy against adult Ostertagia circumcincta (O. c) in sheep at dose of 0.1 mg/kg administered orally; details: route oral; method in brief: as §2
[17] = test system: Teladorsagia circumcincta; test: Anthelmintic efficacy against immature (EL4) Ostertagia circumcincta (O. c) in sheep at dose of 0.025 mg/kg administered orally; details: route oral
[18] = test system: Trichostrongylus axei; test: Anthelmintic efficacy against Trichostrongylus axei (T.a) in sheep at dose of 0.025 mg/kg administered orally; 20-59%; method in brief: as §2
[19] = test system: Trichostrongylus axei; test: Anthelmintic efficacy against Trichostrongylus axei (T.a) in sheep at dose of 0.05 mg/kg administered orally; details: route oral; method in brief: as §1
[20] = test system: Trichostrongylus colubriformis; test: Minimal dose necessary to eliminate > 83% of Trichostrongylus colubriformis infection in gerbils
[21] = test system: Trichostrongylus colubriformis; test: Anthelmintic efficacy against Trichostrongylus colubriformis (T.c) in sheep at dose of 0.025 mg/kg administered orally; details: route oral; method in brief: as §2
[22] = test system: Trichostrongylus colubriformis; test: Anthelmintic efficacy against Trichostrongylus colubriformis (T.c) in sheep at dose of 0.05 mg/kg administered orally; details: route oral; method in brief: as §1
[23] = test system: Trichostrongylus colubriformis; test: Anthelmintic efficacy against Trichostrongylus colubriformis in sheep at dose of 0.1 mg/kg administered orally; details: route oral; method in brief: as §2
[24] = test system: Trichostrongylus axei; test: Anthelmintic efficacy against Trichostrongylus axei (T.a) in sheep at dose of 0.1 mg/kg administered orally; details: route oral; method in brief: as §2
[25] = test system: Oesophagostomum columbianum; test: Anthelmintic efficacy against Oseophagostomum columbianum (Oe. c) in sheep at dose of 0.025 mg/kg administered orally; details: route oral; method in brief: as §1

With `CC[C@H](C)[C@H]1O[C@]2(C=C[C@@H]1C)C[C@@H]1C[C@@H](C/C=C(\C)[C@@H](O[C@H]3C[C@@H](OC)[C@@H](O[C@H]4C[C@@H](OC)[C@@H](OC(C)=O)[C@H](C)O4)[C@H](C)O3)[C@@H](C)/C=C/C=C3\CO[C@@H]4[C@H](O)C(C)=C[C@@H](C(=O)O1)[C@]34O)O2` the Efficacy [1] was 89%, the Efficacy [2] was 60% and the Efficacy [3] was over 90%. For the same compound, the Efficacy [4] was 0%, the Efficacy [5] was 0% and the Efficacy [6] was 60%. It also gave an Efficacy [7] of over 90%, an Efficacy [8] of over 90% and an Efficacy [9] of over 90%. It also gave an Efficacy [10] of over 90%, an Efficacy [11] of over 90% and an Efficacy [12] of 0%. The Efficacy [13] was 60%, the Efficacy [14] was over 90% and the Efficacy [15] was over 90%. It also gave an Efficacy [16] of over 90%, an Efficacy [17] of 19% and an Efficacy [18] of 20%. For the same compound, the Efficacy [19] was over 90%, the Dose [20] was 0.031 mg/kg and the Efficacy [21] was over 90%. It also gave an Efficacy [22] of over 90%, an Efficacy [23] of over 90% and an Efficacy [24] of over 90%. For the same compound, the Efficacy [25] was over 90%.
`CC[C@H](C)[C@H]1O[C@]2(C=C[C@@H]1C)C[C@@H]1C[C@@H](C/C=C(\C)[C@@H](O[C@H]3C[C@@H](OC)[C@@H](O[C@H]4C[C@@H](OC)[C@@H](O[Si](C)(C)C(C)(C)C)[C@H](C)O4)[C@H](C)O3)[C@@H](C)/C=C/C=C3\CO[C@@H]4[C@H](O[Si](C)(C)C(C)(C)C)C(C)=C[C@@H](C(=O)O1)[C@]34O)O2` showed a Dose [20] of over 2.5 mg/kg.
`CCCCCCCC(=O)O[C@H]1[C@H](C)O[C@@H](O[C@H]2[C@H](C)O[C@@H](O[C@@H]3/C(C)=C/C[C@@H]4C[C@@H](C[C@]5(C=C[C@H](C)[C@@H]([C@@H](C)CC)O5)O4)OC(=O)[C@@H]4C=C(C)[C@@H](O)[C@H]5OC/C(=C\C=C\[C@@H]3C)[C@]54O)C[C@H]2OC)C[C@H]1OC` gave a Dose [20] of 0.125 mg/kg.
With `CC[C@H](C)[C@H]1O[C@]2(C=C[C@@H]1C)C[C@@H]1C[C@@H](C/C=C(\C)[C@@H](O[C@H]3C[C@@H](OC)[C@@H](O[C@H]4C[C@@H](OC)[C@@H](OC(=O)CNC(C)=O)[C@H](C)O4)[C@H](C)O3)[C@@H](C)/C=C/C=C3\CO[C@@H]4[C@H](O)C(C)=C[C@@H](C(=O)O1)[C@]34O)O2` the Dose [20] was 0.025 mg/kg.
In the case of `CC[C@H](C)[C@H]1O[C@]2(C=C[C@@H]1C)C[C@@H]1C[C@@H](C/C=C(\C)[C@@H](O[C@H]3C[C@@H](OC)[C@@H](O[C@H]4C[C@@H](OC)[C@@H](OC(=O)N(C)C)[C@H](C)O4)[C@H](C)O3)[C@@H](C)/C=C/C=C3\CO[C@@H]4[C@H](O)C(C)=C[C@@H](C(=O)O1)[C@]34O)O2`, the Dose [20] is reported as 0.06 mg/kg.
`CC[C@H](C)[C@H]1O[C@]2(C=C[C@@H]1C)C[C@@H]1C[C@@H](C/C=C(\C)[C@@H](O[C@H]3C[C@@H](OC)[C@@H](O[C@H]4C[C@@H](OC)[C@@H](OC(N)=O)[C@H](C)O4)[C@H](C)O3)[C@@H](C)/C=C/C=C3\CO[C@@H]4[C@H](O)C(C)=C[C@@H](C(=O)O1)[C@]34O)O2` gave a Dose [20] of 0.025 mg/kg.
`CC[C@H](C)[C@H]1O[C@]2(C=C[C@@H]1C)C[C@@H]1C[C@@H](C/C=C(\C)[C@@H](O[C@H]3C[C@@H](OC)[C@@H](O[C@H]4C[C@@H](OC)[C@@H](OC(=O)C(C)(C)C)[C@H](C)O4)[C@H](C)O3)[C@@H](C)/C=C/C=C3\CO[C@@H]4[C@H](O)C(C)=C[C@@H](C(=O)O1)[C@]34O)O2` was tested, and the Dose [20] was 0.5 mg/kg.
